Sampled rows, rich in hits. Any-hit rate of the full collection: about 3.1%.
PAFAH2 inh: PAFAH2 enzyme inhibitors, primary screen, biochemical, fluorescence polarization, human | recombinant PAFAH2, FP-rhodamine activity probe | inhibition, % at 3.39 µM | 340,000 compounds, 0.99% hits | AID 492956, 2010;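 active = inhibition above the mean over all tested compounds plus 3 SD, cut at about 30% in these data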;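 also: inhibitors block probe labeling of enzyme so polarization drops; 0% = enzyme with DMSO and 100% = wells lacking PAFAH2 protein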
PAFAH1B3 FP inh: PAFAH1B3 enzyme inhibitors, primary screen, biochemical, fluorescence polarization, human; 340,000 compounds, 0.28% hits; inhibition, % at 3.39 µM; AID 492972, 2010; Platelet-activating factor acetylhydrolase IB subunit alpha1 (Homo sapiens), Q15102; recombinant PAFAH1B3, FP-rhodamine probe;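 active = inhibition above the screen-wide average of all tested compounds plus 3 SD, cut at about 25% in these data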;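 also: 0% = enzyme with DMSO only and 100% = wells lacking PAFAH1B3 protein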
Apaf1 inhib: inhibitors of human Apaf-1 apoptosome, primary screen, biochemical, DEVD-Rh110 fluorescence, uHTS; Apoptotic protease-activating factor 1 (Homo sapiens), O14727; reconstituted apoptosome caspase-3 activity; inhibition, % at 20 µM; 330,000 compounds, 0.71% hits; active = inhibition of at least 40% at 20 µM;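 also: plate controls were DMSO wells for no effect and DEVD-CHO caspase inhibitor wells for full effect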
Target sequence (O14727 whole entry, looked up): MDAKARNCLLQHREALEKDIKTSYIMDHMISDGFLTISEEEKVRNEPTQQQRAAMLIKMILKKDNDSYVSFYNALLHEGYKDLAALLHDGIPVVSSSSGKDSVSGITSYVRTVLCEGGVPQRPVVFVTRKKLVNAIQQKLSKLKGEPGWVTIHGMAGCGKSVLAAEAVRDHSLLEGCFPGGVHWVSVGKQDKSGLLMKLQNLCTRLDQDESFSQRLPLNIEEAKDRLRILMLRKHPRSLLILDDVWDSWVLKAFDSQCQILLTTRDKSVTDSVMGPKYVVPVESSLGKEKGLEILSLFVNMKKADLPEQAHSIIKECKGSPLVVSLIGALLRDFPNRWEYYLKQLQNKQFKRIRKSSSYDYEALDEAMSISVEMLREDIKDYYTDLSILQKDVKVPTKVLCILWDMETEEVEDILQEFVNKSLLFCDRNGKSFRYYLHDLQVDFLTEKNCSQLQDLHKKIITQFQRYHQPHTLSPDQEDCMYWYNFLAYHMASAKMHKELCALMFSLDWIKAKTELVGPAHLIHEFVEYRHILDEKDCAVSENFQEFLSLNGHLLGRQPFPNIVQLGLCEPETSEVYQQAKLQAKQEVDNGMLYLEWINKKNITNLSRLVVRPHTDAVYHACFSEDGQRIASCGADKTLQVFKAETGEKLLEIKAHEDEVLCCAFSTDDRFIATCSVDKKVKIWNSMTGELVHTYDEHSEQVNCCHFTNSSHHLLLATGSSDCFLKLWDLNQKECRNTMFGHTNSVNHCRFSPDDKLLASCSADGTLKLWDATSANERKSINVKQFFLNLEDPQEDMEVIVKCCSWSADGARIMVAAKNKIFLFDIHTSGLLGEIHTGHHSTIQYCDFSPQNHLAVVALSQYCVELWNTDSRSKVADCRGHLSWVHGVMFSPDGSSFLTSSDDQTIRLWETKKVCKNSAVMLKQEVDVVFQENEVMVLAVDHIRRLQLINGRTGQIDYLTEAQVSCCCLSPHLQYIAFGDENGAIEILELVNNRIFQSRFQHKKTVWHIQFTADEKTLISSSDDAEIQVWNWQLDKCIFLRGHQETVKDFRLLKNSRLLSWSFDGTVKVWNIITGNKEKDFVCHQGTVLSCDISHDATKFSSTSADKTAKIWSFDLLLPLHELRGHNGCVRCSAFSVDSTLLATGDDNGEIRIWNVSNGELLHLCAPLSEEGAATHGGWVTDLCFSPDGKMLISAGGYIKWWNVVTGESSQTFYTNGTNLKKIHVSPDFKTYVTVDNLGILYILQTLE
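System: Apoptosome proteins | Medium: Hepes pH 7.5 with detergent and BSA | Also added: Cytochrome c trigger plus (Z-DEVD)2-Rh110 caspase-3 substrate | Incubation: 30 min compound preincubation, 50 min activation, room temperature | Detection: Rhodamine 110 fluorescence at Ex 480/Em 540 nm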
pPAFAH inh: pPAFAH enzyme inhibitors, primary screen, biochemical, fluorescence polarization, human; recombinant pPAFAH, FP-rhodamine probe fluorescence polarization; AID 463082, 2010; 330,000 compounds, 1.5% hits; inhibition, % at 3.39 µM;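 active = inhibition above the mean inhibition across the screen plus 3 SD, cut at about 25% in these data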;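 also: inhibitors block binding of the rhodamine activity-based probe so polarization drops; 0% = enzyme with DMSO and 100% = wells lacking pPAFAH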
PAFAH1B2 inh: PAFAH1B2 enzyme inhibitors, primary screen, biochemical, fluorescence polarization, human. Platelet-activating factor acetylhydrolase IB subunit alpha2 (Homo sapiens), P68402. recombinant PAFAH1B2, FP-rhodamine activity probe. inhibition, % at 3.39 µM. 340,000 compounds, 1.2% hits. AID 492953, 2010;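 active = inhibition above the mean of all tested compounds plus 3 SD, cut at about 24% in these data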;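 also: 0% = enzyme with DMSO and 100% = wells lacking PAFAH1B2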
Active calls of the source: *; . = no result shown.

SMILES | PAFAH2 inh | PAFAH1B3 FP inh | Apaf1 inhib | pPAFAH inh | PAFAH1B2 inh
CC(C)(C)C(=O)Nc1cc2c3c(c1)CCC(=O)N3CCC2 | -1.2 | 8.3 | 1.9 | 2.0 | -0.2
COc1ccccc1/C=C1\SC(=S)N(CCC(=O)Nc2ccc(C(=O)O)c(O)c2)C1=O | -0.8 | 6.4 | 15.2 | 18.3 | 7.7
O=C(CSc1ccc2nnc(-c3cccnc3)n2n1)Nc1ccccc1C(F)(F)F | -0.6 | 4.8 | 1.3 | 2.4 | 0.8
Cc1ccc(S(=O)(=O)N2CCC(=O)N(C(COCc3ccc(Cl)cc3)Cc3ccccc3)CC2)cc1 (configuration not stated) | 6.5 | 9.2 | 16.9 | 8.5 | 24.5*
CCCCC[C@H](O)/C=C/C1C(=O)C=C[C@H]1C/C=C\CCCC(=O)OC (some centres not stated) | 3.4 | 9.7 | . | . | 5.8
Cc1ccc(C(=O)OCC(=O)N2c3ccccc3NC(=O)C2(C)C)cc1S(=O)(=O)N1CCCCC1 | 7.8 | 8.2 | 10.9 | 3.8 | 27.2*
COc1ccc(CCNCC2C(Oc3ccc(Cl)cc3)C(=O)N2c2ccccc2C)cc1OC (configuration not stated) | -3.4 | -6.1 | 15.3 | 2.6 | -4.0
C/C(=N/OC(=O)C1CC12CCC2)c1ccc(Br)cc1 (configuration not stated) | 50.6* | 5.2 | 1.3 | 4.8 | 52.5*
COc1ccccc1C(CC(=O)O)NS(=O)(=O)c1ccc2c(c1)N(C(C)=O)CC(C)O2 (configuration not stated) | 4.0 | 8.9 | -2.1 | 0.8 | -1.6
O=C(O)c1[nH]c2ccc(Cl)cc2c1CCN1C(=O)c2ccccc2C1=O | -0.6 | -3.3 | -14.0 | -0.9 | 84.2*
CCc1ccccc1NC(=S)NCCSc1ccc(Cl)cc1 | 4.0 | -2.5 | 33.6 | 30.7* | 36.7*
CC1CCCCC12NC(=O)N(CC(=O)N1CCN(Cc3ccc(C#N)cc3)CC1)C2=O (configuration not stated) | -0.1 | 6.4 | -8.9 | 1.5 | 1.1
CC1(C)CC2(CC(c3ccccc3F)c3ccc(O)c(O)c3O2)NC(=S)N1 (configuration not stated) | -0.9 | -3.0 | 4.8 | 32.6* | 7.4
COc1ccc(-c2ccc3c(c2)C2CC3CCN2)cc1 (configuration not stated) | -1.4 | 1.2 | . | . | 0.8
C=CCOc1ccc(C2NC(=S)NC3=C2CCc2ccccc23)cc1 (configuration not stated) | -2.4 | -7.7 | 1.3 | 5.1 | -5.4
O=C(NNS(=O)(=O)c1ccc2ccccc2c1)c1cc(-c2ccccn2)nc2ccccc12 | -5.9 | 7.6 | 10.1 | 1.7 | 26.0*
CCCCNC1=CC(=O)C(NCCCC)=CC1=O | -9.1 | 17.2 | . | . | 9.8
Cc1ccc([C@H]2C(C(=O)O)=CC[C@@H](c3cccs3)N2S(=O)(=O)c2ccc(C)cc2)cc1 | 7.0 | 0.3 | 12.7 | -0.2 | 27.0*
CC(=O)c1ccc(NS(=O)(=O)c2ccc(CC(C)C)cc2)cc1 | 1.8 | -0.7 | 9.1 | 17.0 | 28.5*
CCc1sc(C(=O)Nc2cccnc2)cc1Br | 4.4 | 4.2 | 1.6 | 2.1 | 2.2
COc1ccccc1C1C2=C(CC(C)(C)CC2=O)Nc2nnnn21 (configuration not stated) | 2.5 | 6.8 | 3.2 | -0.7 | -3.7
CS(=O)(=O)c1ccc(Cl)c(NC(=O)Cc2c(F)cccc2Cl)c1 | 15.9 | 9.2 | -7.6 | -1.8 | 5.0
Cc1ccc(C(=O)NC(C)c2ccc(-n3ccnc3)cc2)o1 (configuration not stated) | 8.3 | 4.0 | 5.9 | -1.0 | 3.4
CCOC(=O)N1CCC(NC(=O)CCCN2C(=O)CSc3ncccc32)CC1 | -0.9 | -1.3 | 2.0 | 0.2 | 0.7
COc1ccc(-c2cccc3c2C2CC3CCN2C(=O)OCc2ccccc2)cc1 (configuration not stated) | -5.2 | 3.7 | . | . | 6.7
SMILES | PAFAH2 inh | PAFAH1B3 FP inh | Apaf1 inhib | pPAFAH inh | PAFAH1B2 inh
CCC(NC(=S)NC1CCCCC1)c1ccc(C(C)C)cc1 (configuration not stated) | -4.5 | 1.7 | 4.7 | . | 10.8
CC(CCc1ccccc1)NS(=O)(=O)c1ccccc1 (configuration not stated) | 3.7 | 7.8 | 4.1 | 16.2 | 33.0*
O=C(N/N=C\c1ccccn1)c1cccc(C(=O)N/N=C\c2ccccn2)n1 | -42.6 | 52.9* | -15.1 | 7.0 | 41.7*
Cc1ccc(NC(=O)c2ccc(CN3CCc4ccccc4C3)cc2)cc1 | 11.5 | -1.3 | 48.1* | 3.3 | -2.4
Cc1oc2c(cc(NS(=O)(=O)c3ccc(C(C)C)cc3)c3ccccc32)c1C(=O)O | 1.8 | 8.2 | 24.3 | 31.7* | 15.1
CC(C)(C)c1ccc(OCC(=O)NCc2ccco2)c(Br)c1 | 12.7 | 3.5 | 24.5 | 28.5* | 14.6
CN1CCc2c(sc(NC(=O)c3ccc(C(=O)c4ccccc4)cc3)c2C(N)=O)C1 | -0.6 | -6.9 | 43.7* | 8.2 | -3.8
N#CC(C(=O)C12CC3CC(CC(C3)C1)C2)c1nc2ccccc2[nH]1 (configuration not stated) | 31.2* | -2.9 | 15.7 | 18.6 | 12.8
CCCc1ccc2oc(C(=O)NCCc3cnn(C)c3)c(C)c2c1 | 1.7 | 4.7 | 7.4 | 6.0 | -6.0
COc1ccc(CNC(=O)c2ccc(-c3ccccc3)cc2)cc1 | 2.3 | -5.0 | -5.5 | 4.4 | -1.4
COCCN1C=C2C(=O)C(C)(OC(=O)CCc3ccccc3)C(=O)C=C2C=C1c1ccc(C#N)cc1 (configuration not stated) | 6.2 | 0.8 | 27.1 | 4.6 | -1.8
O=C(Nc1cc([N+](=O)[O-])ccc1O)c1cccc(C(=O)Nc2cc([N+](=O)[O-])ccc2O)c1 | 33.4* | 33.9* | . | 15.1 | 14.9
Nc1cc(C(=O)O)ccc1Nc1ccccc1 | 1.6 | 9.4 | 5.3 | 26.5* | -0.2
COc1ccc(NS(=O)(=O)c2cccc(C(=O)NNC(=O)CNC(=O)c3ccccc3)c2)cc1 | -1.3 | 4.9 | 9.8 | 27.9* | -2.3
Cc1ccc(CC(=O)OCC(=O)NC2CCCC(C)C2C)cc1C (configuration not stated) | 38.5* | 10.1 | 25.2 | 29.3* | 4.2
CCOc1cc(C(=O)OCc2cccc(OC)c2OC)ccc1OCC(=O)N1CCOCC1 | 2.7 | -6.5 | 15.6 | 32.5* | 1.3
COC/C=C/C1=CC2=CC(=O)C(C)(OC(=O)c3ccco3)C(=O)C2=CO1 (configuration not stated) | . | . | 12.2 | 52.9* | .
CCOC(=O)N1CCN(C(=O)C2CCN(C(=O)c3ccc(C(C)(C)C)cc3)CC2)CC1 | 3.7 | -1.9 | -7.9 | 4.8 | 5.1
C=C(C)CN(CC)C(=O)CN1C(=O)NC(C)(c2ccc3ccccc3c2)C1=O (configuration not stated) | 4.5 | -1.9 | -5.1 | -0.4 | 3.9
Cc1ccc2c(c1)-n1c(nc3cc(F)ccc3c1=O)C(Cc1ccc(O)cc1)NC2=O (configuration not stated) | . | . | 7.2 | -0.7 | .

Assay outcomes deposited in PubChem by several laboratories.
